Source: ChEMBL document CHEMBL1121893, “N-Aralkyl substitution of 2-amino-5,6- and -6,7-dihydroxy-1,2,3,4-tetrahydronaphthalenes. 1. Cardiac and pressor/depressor activities” (J Med Chem, 1981)
pEC50: −log10 of the molar value. Active and inactive are the calls of the source. The calls are words filed in the database; no cut-off is given here.

What was measured:
Canis familiaris [1] = species on record: Canis familiaris; test: Cardioselectivity expressed as change in blood pressure for 100% increase in right ventricular contractile force in dogs; CF(100) levels not obtained; format: functional, organism-based; conditions: Canis lupus familiaris
Outline: (§1)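 Mongrel dogs of either sex, pentobarbital sodium anaesthesia (30 mg/kg iv, supplemented as needed), ventilated. Femoral arterial BP recorded, drugs given into a forelimb vein as iv boluses in saline with 0.5 mg/mL sodium bisulfite. Right ventricular CF measured by Walton-Brodie strain gauge. Peak response taken per dose, doses raised in 2-fold steps until CF rose 100%. HR and BP changes read at 50% and 100% CF increase. Means ± SEM.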

Canis familiaris [2] = species on record: Canis familiaris; test: Inotropic potency expressed as 50 percent increase in right ventricular contractile force in dogs; format: functional, Canis lupus familiaris, Heart right ventricle; outline: as §1
[3] = Percentage increase in contractile force was determined by the effect of DMI (desmethylimipramine, 1 mg/kg, iv) at 50 ug/kg
Canis familiaris [4] = species on record: Canis familiaris; test: Cardioselectivity expressed as change in blood pressure for 50% increase in right ventricular contractile force in dogs; format: functional, Canis lupus familiaris; outline: as §1
Canis familiaris [5] = species on record: Canis familiaris; test: Inotropic potency expressed as 100 percent increase in right ventricular contractile force in dogs; CF(100) levels not obtained; CF(100) levels not obtained; format: functional, organism-based; conditions: Canis lupus familiaris; Heart right ventricle; outline: as §1
Cavia porcellus [6] = species on record: Cavia porcellus; test: (§2) Effective concentration for increasing potency rate in guinea pig isolated right atria; format: functional
Outline: (§3)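 Isolated guinea pig left and right atria, field stimulated with 5 ms pulses and allowed to stabilise 60 min with periodic washing. An isoproterenol cumulative concentration-response curve was run first, tissues washed, then a cumulative curve with the test compound. Force was read in both atria and rate in right atria. Intrinsic activity = maximal response ÷ isoproterenol maximum. EC20 was given where EC50 was not reached. Means ± SE.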

Cavia porcellus [7] = species on record: Cavia porcellus; test: (§4) Effective concentration for increasing potency force in guinea pig isolated left atria; format: functional; outline: as §3
Cavia porcellus [8] = species on record: Cavia porcellus; test: Compound was tested for or relative intrinsic activity in guinea pig isolated atrium left atria; format: functional, Cardiac atrium; outline: as §3
Canis familiaris [9] = species on record: Canis familiaris; test: Ionotropic selectivity expressed as change in heart rate for 100 percent increase in right ventricular contractile force in dogs; CF(100) levels not obtained; format: functional, organism-based; conditions: Canis lupus familiaris; outline: as §1
Canis familiaris [10] = species on record: Canis familiaris; test: Ionotropic selectivity expressed as change in heart rate for 50 percent increase in right ventricular contractile force in dogs; format: functional, Canis lupus familiaris; outline: as §1
Cavia porcellus [11] = species on record: Cavia porcellus; test: Compound was tested for relative intrinsic activity in guinea pig isolated atrium right atria; format: functional, Cardiac atrium; outline: as §3
Canis familiaris [12] = species on record: Canis familiaris; test: Ionotropic selectivity expressed as change in heart rate for 100 percent increase in right ventricular contractile force in dogs; format: functional, Canis lupus familiaris
Outline: (§5)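 Mongrel dogs of either sex, anesthetized with pentobarbital sodium (30 mg/kg iv) and ventilated. Femoral-artery blood pressure, heart rate and right ventricular contractile force were recorded, the force by strain gauge with the muscle stretched to 140% of in situ length. After 30 min equilibration, iv bolus doses in saline with 0.5 mg/mL bisulfite were doubled until contractile force rose 100%. Peak responses were taken.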

Cavia porcellus [13] = species on record: Cavia porcellus; test: as §2; format: functional; remark: listed apart in the source
Outline: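 Isolated atria were stabilized 60 min with periodic washing. A cumulative isoproterenol concentration-response curve was run, then washed out. A cumulative curve with the test compound followed. The EC50 was derived, or EC20 where 50% was not reached. Intrinsic activity is the maximal response relative to isoproterenol maximum.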

Canis familiaris [14] = species on record: Canis familiaris; test: Cardioselectivity expressed as change in blood pressure for 100% increase in right ventricular contractile force in dogs; format: functional, Canis lupus familiaris; outline: as §5
Cavia porcellus [15] = species on record: Cavia porcellus; test: as §4; format: functional; remark: listed apart in the source
Canis familiaris [16] = species on record: Canis familiaris; test: Inotropic potency expressed as 100 percent increase in right ventricular contractile force in dogs; format: functional, Canis lupus familiaris, Heart right ventricle; outline: as §5
Cavia porcellus [17] = species on record: Cavia porcellus; test: Effective concentration for increasing potency in guinea pig isolated right atria; format: functional; outline: as §3
Canis familiaris [18] = species on record: Canis familiaris; test: Cardioselectivity expressed as change in blood pressure for 100% increase in right ventricular contractile force in dogs; CF(100) level not obtained; format: functional, organism-based; conditions: Canis lupus familiaris; outline: as §1
Canis familiaris [19] = species on record: Canis familiaris; test: Ionotropic selectivity expressed as change in heart rate for 100 percent increase in right ventricular contractile force in dogs; CF(100) level not obtained; format: functional, organism-based; conditions: Canis lupus familiaris; outline: as §1
Canis familiaris [20] = species on record: Canis familiaris; test: Inotropic potency expressed as 100 percent increase in right ventricular contractile force in dogs; CF(100) level not obtained; format: functional, organism-based; conditions: Canis lupus familiaris; Heart right ventricle; outline: as §1
Canis familiaris [21] = species on record: Canis familiaris; test: Inotropic potency expressed as 100 percent increase in right ventricular contractile force in dogs; CF(100) levels not obtained; format: functional, organism-based; conditions: Canis lupus familiaris; Heart right ventricle; outline: as §1

SMILES | Potency (Canis familiaris [2]) [nM/kg] | BP (Canis familiaris [4]) [mmHg] | pEC50 (Cavia porcellus [6]) | pEC50 (Cavia porcellus [7]) | RIA (Cavia porcellus [8]) | HR (Canis familiaris [10]) [beats min-1] | RIA (Cavia porcellus [11]) | HR (Canis familiaris [12]) [beats min-1] | BP (Canis familiaris [14]) [mmHg] | Potency (Canis familiaris [16]) [nM/kg] | other results
NC1CCc2c(ccc(O)c2O)C1 (centres undefined) | 410 | 41 | 4.42 | 5.36 | 1.05 | 11 | 0.69 | – | – | – | BP (Canis familiaris [1]): inactive; Increase [3]: 18%; Potency (Canis familiaris [5]): inactive; HR (Canis familiaris [9]): inactive
Oc1cc2c(cc1O)CC(NC1CCc3cc(O)c(O)cc3C1)CC2 (centres undefined) | 961 | 78 | – | – | 0.38 | 31 | 0.08 | 62 | 84 | 2650 | EC20 (Cavia porcellus [13]): > 110 µM; EC20 (Cavia porcellus [15]): 2.4 µM
CC(CCc1ccc(O)cc1)NCCc1ccc(O)c(O)c1 (centres undefined) [DOBUTAMINE] | 4.1 | 3 | 6.33 | 6.82 | 1.12 | 3 | 0.9 | 17 | 4 | 13.2 | –
NCCc1ccc(O)c(O)c1 [DOPAMINE] | 58.1 | -15 | 5.82 | 5.77 | 1.15 | 5 | 1 | 12 | -5 | 125 | –
CC(Cc1ccc(O)c(O)c1)NC1CCc2c(ccc(O)c2O)C1 (centres undefined) | 7.2 | -42 | 6.80 | 6.60 | 1.02 | 26 | 0.87 | 40 | -54 | 20.1 | –
CC(C)NCC(O)c1ccc(O)c(O)c1 (centres undefined) [ISOPROTERENOL] | 0.11 | -17 | 8.21 | 8.49 | 1 | 13 | 1 | 35 | -27 | 0.35 | –
CC(CCc1ccc(O)cc1)NC1CCc2cc(O)c(O)cc2C1 (centres undefined) | 140 | 13 | – | – | 0.38 | -3 | 0.15 | 19 | 60 | 410 | EC20 (Cavia porcellus [17]): > 110 µM; EC20 (Cavia porcellus [15]): 2.7 µM
CC(CCc1ccc(O)cc1)NC1CCc2c(ccc(O)c2O)C1 (centres undefined) | 27.7 | -51 | 5.74 | 6.14 | 1.11 | 20 | 0.78 | 41 | -61 | 196 | –
CC(C)NC1CCc2cc(O)c(O)cc2C1 (centres undefined) | 1560 | 46 | – | 4.31 | 0.78 | 9 | 0.24 | – | – | – | EC20 (Cavia porcellus [17]): 200 µM; BP (Canis familiaris [18]): CF(100) level not obtained; HR (Canis familiaris [19]): CF(100) level not obtained; Potency (Canis familiaris [20]): CF(100) level not obtained
NC1CCc2cc(O)c(O)cc2C1 (centres undefined) | 173 | 29 | 4.48 | 5.60 | 1.06 | -12 | 0.61 | 21 | 61 | 457 | Increase [3]: 5%
CC(C)NC1CCc2c(ccc(O)c2O)C1 (centres undefined) | 110 | -66 | 5.77 | 4.68 | 1.16 | 20 | 0.55 | – | – | – | BP (Canis familiaris [1]): CF(100) levels not obtained; HR (Canis familiaris [9]): CF(100) levels not obtained; Potency (Canis familiaris [21]): CF(100) levels not obtained
CC(Cc1ccc(O)c(O)c1)NC1CCc2cc(O)c(O)cc2C1 (centres undefined) | 11.4 | -39 | – | 6.55 | 0.95 | -5 | 0.69 | 4 | – | 27 | pEC50 (Cavia porcellus [17]): 5.66
CC(CCc1ccc(O)c(O)c1)NC1CCc2cc(O)c(O)cc2C1 (centres undefined) | 24.6 | -36 | 5.92 | – | – | 20 | 0.35 | 45 | -11 | 109 | –
Oc1ccc(CCNC2CCc3cc(O)c(O)cc3C2)cc1O (centres undefined) | 85 | 50 | – | 5.82 | 0.84 | 11 | 0.67 | 30 | 72 | 189 | pEC50 (Cavia porcellus [17]): 4.80
